Published values from different studies.
Each line is one published result; the experiments were not run side by side.
Effect on: cell growth or viability

Compound	cell line	test	setting	endpoint	result
CCSc1nc(C2CC2)cc(C(F)(F)F)n1	HEK-293T	ATP luminescence	24 h	CC50	> 60 µM
O=C(Cc1csc(NC(=O)c2cc3ccccc3[nH]2)n1)NN=Cc1cccc2ccccc12 (mixture of isomers)	HepG2	MTT		IC50	36 µM
COc1ccccc1C(=O)/C=C/c1cn(Cc2cn(-c3ccnc4cc(Cl)ccc34)nn2)c2ccccc12	HepG2	MTT	100 µM, 24 h	viability	> 90%
O[C@@H](CN1CCN(C(c2ccccc2)c2ccccc2)CC1)c1cc(Cl)cc2c1-c1ccc(Cl)cc1C2	HepG2		48 h	CC50	> 50 µM
CC[S+]([O-])c1nc(-c2ccccc2)cc(C(F)(F)F)n1 (stereo not shown)	HEK-293T	ATP luminescence	24 h	CC50	> 60 µM
Clc1ccc(OC2=CC(c3ccc[nH]3)=N/C2=C\NC23CC4CC(CC(C4)C2)C3)cc1	HepG2	MTT	48 h	IC50	14.5 µM
O[C@@H](CNCCN1CCN(C(c2ccccc2)c2ccccc2)CC1)c1cc(Cl)cc2c1-c1ccc(Cl)cc1C2	HepG2	MTT	72 h	CC50	27.1 µM
CCS(=O)(=O)c1nc(C2CC2)cc(C(F)(F)F)n1	HEK-293T	ATP luminescence	24 h	CC50	29 µM
COc1ccc2[nH]c(C(=O)Nc3nc(CC(=O)NN=Cc4cccc5ccccc45)cs3)cc2c1 (mixture of isomers)	HepG2	MTT		IC50	24.2 µM
CCCCNCC(O)c1cc(Cl)cc2c1-c1ccc(Cl)cc1C2 (racemic)	HepG2		48 h	CC50	6.4 µM
